Screening results as filed in PubChem.
SKN-1 inh – C. elegans SKN-1 inhibition; actives 0.49% (n = 360,000); inhibition, % at 21.8 µM; C. elegans VP596 Pgst-4::GFP/RFP ratio, acrylamide-induced, 24 h;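 active means interference check ratio from 0.5 to 1.5 plus GFP to RFP signal ratio inhibition reaching or exceeding a fixed threshold, cut at about 30% in these data, passing the limit was not always enough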
NR2E3 ag-1 – NR2E3 (human) agonism; GST-NR2E3/biotin-RetCOR TR-FRET, 1536-well; AID 2300; actives 0.12% (n = 320,000); inhibition of corepressor binding, % at 4.78 µM;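 active means percent inhibition above the cutoff of mean plus 3 SD of all tested compounds, set per screening campaign, cut at about 20% in these data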;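 further: 0% = DMSO wells and 100% = biotin wells as full block of FRET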
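Test system – NR2E3–RetCOR corepressor complex · Quantity – NR2E3 fusion 1.35 nM · Buffer or medium – Tris pH 7.5 · Incubation – Compound–protein incubation for 5 h at 4 °C · Technique – TR-FRET, Eu(K)-anti-GST donor, streptavidin-D2 acceptor, ex 340, em 617/671 nm · Evaluation – percent inhibition of 671/617 nm emission ratio versus biotin and DMSO controls · Plate – 1536-well format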
Rev-erbA mod – Rev-erb alpha (human) modulation; P20393; Rev-erbα–FITC-DNA binding, fluorescence polarization, 90 min; activity, % at 10 µM; actives 0.79% (n = 370,000); AID 1259318;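 active means activity above about 14%, limit read from the data; passing the limit was not always enough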;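 further: 0% = DMSO wells with 35 nM protein and 100% = DMSO wells with 750 nM protein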
Target sequence (P20393 whole entry, looked up): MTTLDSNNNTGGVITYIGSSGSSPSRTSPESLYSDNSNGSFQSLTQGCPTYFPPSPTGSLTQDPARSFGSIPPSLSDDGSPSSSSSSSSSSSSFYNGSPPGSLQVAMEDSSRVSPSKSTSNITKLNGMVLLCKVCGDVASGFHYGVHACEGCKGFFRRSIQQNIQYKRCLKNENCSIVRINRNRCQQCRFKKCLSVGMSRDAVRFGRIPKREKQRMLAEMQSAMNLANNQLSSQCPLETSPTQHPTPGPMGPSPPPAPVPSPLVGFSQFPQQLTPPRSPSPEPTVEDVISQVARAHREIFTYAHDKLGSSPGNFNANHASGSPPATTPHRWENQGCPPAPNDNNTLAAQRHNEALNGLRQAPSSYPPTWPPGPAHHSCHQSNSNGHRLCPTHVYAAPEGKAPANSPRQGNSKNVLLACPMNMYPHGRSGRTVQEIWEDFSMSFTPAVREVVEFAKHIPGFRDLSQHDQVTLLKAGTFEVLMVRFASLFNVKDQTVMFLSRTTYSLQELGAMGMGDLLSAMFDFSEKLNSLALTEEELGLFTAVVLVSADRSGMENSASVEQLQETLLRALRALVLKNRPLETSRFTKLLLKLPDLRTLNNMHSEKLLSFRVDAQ
MT1-MMP act inh – blocks activation of human MT1-MMP; HT1080 RFP-PRO-GFP cells, GFP/RFP ratio fluorescence, overnight; percent of plate control window, DMSO zero; GFP/RFP ratio change, % at 20 µM; actives 0.061% (n = 360,000); AID 651647;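 active means GFP/RFP ratio change of at least 30% with cell ATP level not reduced by more than half and red fluorescence within 50% of control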
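Material – HT1080 RFP-PRO-GFP cells · Control set – DMSO wells and RFP-L50D-GFP cells · Incubation – overnight cell settling, then overnight compound exposure, 37 °C, 5% CO2 · Compound dosing – single-point 20 µM compound, 1% DMSO · Read-out – GFP/RFP fluorescence ratio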
NR2E3 ag-2 – agonists of human NR2E3 nuclear receptor. AID 602229. CHO-S Gal4-NCOR/VP16-NR2E3 two-hybrid, luciferase. Q9Y5X4. actives 0.35% (n = 360,000). inhibition of corepressor binding, % at 3.98 µM;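 active means inhibition above the mean of all tested compounds plus 3 SD, cut at about 70% in these data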;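 further: 0% = DMSO with NR2E3 transfected cells and 100% = cells lacking NR2E3 construct; higher means lower luciferase signal from less NR2E3 corepressor binding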
PG9 binder – PG9 antibody binding by small molecule; TR-FRET gp120-PG9 antibody binding; inhibition, % at 6.7 µM; actives 0.43% (n = 360,000); AID 624416; in the data active means inhibition above about 8.5%
NR2E3 ag conf – NR2E3 agonism confirmed in two-hybrid assay; shares compounds with NR2E3 ag-2; CHO-S mammalian two-hybrid NR2E3-NCOR, luciferase luminescence; inhibition, % at 3.98 µM; actives 51% (n = 2,300); AID 624378;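 active means average inhibition above a cutoff equal to the mean inhibition of all tested compounds plus one SD, cut at about 70% in these data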;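 further: 0% = DMSO in NR2E3 cells and 100% = DMSO in cells lacking NR2E3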
GAL4-VP16 luc – GAL4-VP16 reporter inhibition in NR2E3 agonist counterscreen; shares compounds with NR2E3 ag-2; CHO-S GAL4-VP16 luciferase reporter, luminescence; inhibition, % at 3.98 µM; actives 29% (n = 2,300); AID 624379;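 active means mean inhibition above a cutoff equal to the average over all tested compounds plus one standard deviation, cut at about 70% in these data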;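 further: luciferase from a UAS reporter driven by GAL4-VP16 transactivation; 0% = DMSO with VP16-transfected cells and 100% = DMSO with cells lacking VP16; higher means less reporter light so more repression of VP16 activity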
An asterisk follows results filed as active; / = no result given. Most compounds without a hit are left out; they make up all but 1.9% or so of the library.

SMILES | SKN-1 inh | NR2E3 ag-1 | Rev-erbA mod | MT1-MMP act inh | NR2E3 ag-2 | PG9 binder | NR2E3 ag conf | GAL4-VP16 luc
COC(=O)NNC(=O)COc1ccc2ccccc2c1Br | 2 | -1 | -2 | -1 | -29 | 1 | / | /
CCCCc1c(-c2ccccc2OC)ncn1Cc1ccc(C(C)(C)C)cc1 | / | / | 2 | / | / | 2 | / | /
CC(=O)c1sc(C(C)(C)C)cc1NC(=O)/C=C/C(=O)O | 5 | -1 | -4 | -3 | -17 | 0 | / | /
COc1ccccc1CNc1nc(NCc2ccccc2F)c2sccc2n1 | 2 | / | / | -1 | 82* | / | 94* | 76*
Cc1ccc(-n2c(-c3ccc(Br)cc3)c[n+]3c2CCc2ccc4cccnc4c2-3)cc1 | -3 | -6 | -4 | -28 | 83* | -1 | 99* | 72*
COc1cc(OC)c(OC)cc1CNC(=O)c1cccc(S(=O)(=O)N2CCc3ccccc3C2)c1 | -4 | / | -3 | -3 | 91* | 1 | 96* | 81*
CC(C)(C)S(=O)(=O)N1Cc2cc(CO)ccc2[C@H]1CCO | / | / | -5 | / | / | -1 | / | /
O=C(NC(=S)N(Cc1ccccc1)Cc1ccccc1)c1ccccc1F | -14 | 3 | -5 | 11 | 65 | 0 | 21 | 21
COc1ccc(N2C(=NC(=O)c3ccccc3)SC3CS(=O)(=O)CC32)cc1 (stereo not given) | -19 | 2 | 4 | 1 | 7 | -2 | / | /
Cc1ccccc1Cn1cc(COC(=O)NCCc2c[nH]c3ccccc23)nn1 | / | / | 0 | / | / | / | / | /
CC(C)(C)S(=O)(=O)N1C[C@H]2CC(=O)C(CCO)=C2[C@@H]1CCO | / | / | 1 | / | / | -1 | / | /
COc1ccc(CNC(=O)c2ccc(-c3ccccc3)cc2)cc1 | -9 | 0 | / | -1 | -83 | 5 | / | /
COc1cccc2sc(Nc3nc(-c4ccccn4)cs3)nc12 | 4 | 2 | / | 4 | 97* | / | 100* | -25
Cc1cccc(C)c1NC(=O)[C@@H]1CC(=O)O[C@@H]1c1ccccc1 | / | / | -2 | / | / | / | / | /
c1ccc(CCNc2ncnc3ccccc23)cc1 | 8 | 3 | 2 | -13 | 50 | 1 | 89* | 70
CCN(CC)C(=O)c1cccc(-c2csc(C(C)(O)c3ccccc3)n2)c1 (stereo not given) | 7 | / | -8 | 1 | 5 | 1 | / | /
N#C/C(=C/c1ccc(Sc2nc3ccccc3[nH]2)o1)c1ccccc1F | -6 | 0 | 0 | -4 | 62 | -2 | 78* | 63
Cc1nc(N)cc(C[n+]2csc(CCO)c2C)n1 | / | / | -10 | / | / | / | / | /
CC(C)CCCCCCCCCCCCC(=O)NCC(=O)NC1C(C)OC(Nc2ncnc3nc[nH]c23)C(O)C1O (stereo not given) | 2 | / | -4 | -53 | 72* | -1 | 98* | 97*
COc1cc(NC(C(=O)Nc2cccc(C(C)=O)c2)c2ccccc2)cc(OC)c1OC (stereo not given) | -3 | -2 | 5 | 2 | 49 | -3 | -21 | 0
COc1cc(NS(=O)(=O)c2ccc(C)cc2)c2ncccc2c1 | 2 | 0 | 1 | -13 | 82* | -1 | -20 | 3
OC1(c2ccc(Cl)c(C(F)(F)F)c2)CCN(CCCC(c2ccc(F)cc2)c2ccc(F)cc2)CC1 | / | / | 2 | / | / | / | / | /
COC(=O)[C@]12C[C@H](CC(=O)N3CCN(C(=O)C4CC4)CC3)C(=O)N(CCc3ccc(OC)c(OC)c3)C1=C[C@H](C(C)C)O[C@@H]2C1CC1 | / | / | 4 | / | / | / | / | /
Cc1cc(Cl)ccc1C(O)c1ncc(-c2ccc(F)cc2)[nH]1 (stereo not given) | -6 | / | / | 5 | 59 | / | 6 | 32
NC(=S)N/N=C\c1c(OCc2ccccc2Cl)ccc2ccccc12 | -2 | 2 | -6 | 1 | 94* | -1 | -16 | -3
SMILES | SKN-1 inh | NR2E3 ag-1 | Rev-erbA mod | MT1-MMP act inh | NR2E3 ag-2 | PG9 binder | NR2E3 ag conf | GAL4-VP16 luc
CC(C)n1nnnc1C1(C)CN(S(C)(=O)=O)CC(=O)N1Cc1cccc(C(F)(F)F)c1 (stereo not given) | / | / | 1 | / | / | / | / | /
C[C@@H]1CN([C@@H](C)CO)C(=O)CCCn2cc(nn2)CO[C@H]1CN(C)C(=O)Nc1cccc(F)c1 | / | / | -5 | / | / | 0 | / | /
Cc1ccc(-n2ncc3c(SCc4cccnc4)ncnc32)c(C)c1 | 10 | / | 1 | -5 | 54 | 1 | 81* | 63
Cc1ccc(C#N)c(SCc2nnc(-c3ccc(Cl)cc3)o2)n1 | -3 | -1 | 0 | 8 | 72* | 0 | 77* | 38
CCCn1c(C)cc(C(=O)COc2ccc(C)nc2[N+](=O)[O-])c1C | 5 | -1 | -5 | 3 | 15 | -4 | / | /
CC(=O)Nc1cc(C(F)(F)F)ccc1N1CCOCC1 | 4 | 5 | -5 | 0 | -17 | -1 | / | /
C(=N\n1c2ccccc2c2ccccc21)/c1ccccc1 | 10 | -1 | -3 | -4 | 4 | -2 | / | /
Cc1ccc(OCCN2CCC2(C)C(=O)NCc2ccc(C(F)(F)F)cc2)cc1 (stereo not given) | -1 | / | -5 | -5 | 53 | -2 | -2 | -3
Cc1cc(O)c(C(C)C)cc1Cl | / | / | -2 | / | / | / | / | /
COc1ccccc1CNc1nc(NCc2ccccc2)nc2ccsc12 | 9 | / | -4 | 18 | 62 | 1 | 52 | 49
CCOC(=O)C1(Cc2ccc(Cl)cc2)CCN(C(C)Cc2ccc(O)c(OC)c2)CC1 (stereo not given) | -1 | 6 | -5 | -1 | 64 | 2 | 86* | 75*
COc1cc(NC(=O)c2cnn3c(C)cc(C)nc23)cc(OC)c1OC | / | / | 2 | / | / | / | / | /
COc1ccc(OC(F)(F)F)cc1CC1(C)C(=O)Nc2c(Cl)ccc(Cl)c21 (stereo not given) | 13 | / | / | -11 | -6 | / | / | /
COc1ccc2cc(C#N)c(SCC(=O)N3CC(=O)Nc4ccccc43)nc2c1 | -1 | 1 | / | -77 | -15 | / | / | /
CSc1nc(-c2ccc(Cl)cc2)c(C#N)c(=O)[nH]1 | 1 | 12 | -4 | 2 | -27 | 4 | / | /
